According to ChEMBL document CHEMBL4359838, “Glucopyranosylidene-spiro-imidazolinones, a New Ring System: Synthesis and Evaluation as Glycogen Phosphorylase Inhibitors by Enzyme Kinetics and X-ray Crystallography” (J Med Chem, 2019):
Calls of active or inactive are those of the source. The rule behind the calls is not given here.

Key:
[1] = Inhibition of human liver Glycogen phosphorylase a using glucose-1-phosphate as substrate
Outline: (§1)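 Human liver GPa (1 μg/mL) assayed at 30 °C toward glycogen synthesis in 30 mM imidazole/HCl pH 6.8 with 60 mM KCl, 0.6 mM EDTA, 0.6 mM DTT, 0.2% w/v glycogen and no AMP. Glc-1-P was varied at 1, 2, 3, 4 and 6 mM against several inhibitor levels. Released Pi was read; Ki came from Km(app) versus [inhibitor] by weighted nonlinear regression.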

[2] = Inhibition of rabbit muscle Glycogen phosphorylase a using glucose-1-phosphate as substrate; parameters: species or system Oryctolagus cuniculus
Outline: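 Rabbit muscle GPa (3 μg/mL) was run at 30 °C in the glycogen-synthesis direction in 30 mM imidazole/HCl pH 6.8 containing 60 mM KCl, 0.6 mM EDTA, 0.6 mM DTT and 0.2% w/v glycogen, without AMP. Glc-1-P was 2, 3, 4, 6 and 10 mM with varied inhibitor. Inorganic phosphate release was measured; Ki came from the Km(app) versus [inhibitor] fit.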

[3] = Inhibition of rabbit muscle Glycogen phosphorylase b using glucose-1-phosphate as substrate in presence of AMP; parameters: species or system Oryctolagus cuniculus
Outline: (§2)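 Rabbit muscle GPb (3 μg/mL) was assayed at 30 °C for glycogen synthesis in 30 mM imidazole/HCl pH 6.8 with 60 mM KCl, 0.6 mM EDTA, 0.6 mM DTT, 0.2% w/v glycogen and 1 mM AMP. Glc-1-P was varied (2, 3, 4, 6, 10 mM) at several inhibitor concentrations. Pi release gave initial rates; Ki came from Km(app) versus [inhibitor] by nonlinear regression.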

Homo sapiens [4] = species: Homo sapiens; assay: Competitive inhibition of human liver Glycogen phosphorylase a up to 35 uM using glucose-1-phosphate as substrate by Lineweaver-Burk plot analysis; outline: as §1
Oryctolagus cuniculus = species: Oryctolagus cuniculus; assay: Inhibition of rabbit muscle Glycogen phosphorylase b at 625 uM using glucose-1-phosphate as substrate in presence of AMP relative to control
Homo sapiens [5] = species: Homo sapiens; assay: Competitive inhibition of human liver Glycogen phosphorylase a up to 3 uM using glucose-1-phosphate as substrate by Lineweaver-Burk plot analysis; outline: as §1
HepG2 = assay: Cytotoxicity against human HepG2 cells at 80 to 516 uM incubated for 2 hrs; assay type: cell-based; conditions: hepg2, 2 h
[6] = Inhibition of Glycogen phosphorylase in human HepG2 cells incubated for 2 hrs; assay type: cell-based
Outline: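 HepG2 cells were precultured in 25 mmol/L glucose with 10 nM insulin to load glycogen. They were then shifted to 5 mmol/L glucose with inhibitor at 80–516 μM for 2 h to drive glycogenolysis. GP activity was read spectrophotometrically in the whole homogenate, and IC50 was derived from the concentration series.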

Homo sapiens [7] = species: Homo sapiens; assay: Competitive inhibition of human liver Glycogen phosphorylase a up to 10 uM using glucose-1-phosphate as substrate by Lineweaver-Burk plot analysis; outline: as §1
Homo sapiens [8] = species: Homo sapiens; assay: Competitive inhibition of human liver Glycogen phosphorylase a up to 180 uM using glucose-1-phosphate as substrate by Lineweaver-Burk plot analysis; outline: as §1
Homo sapiens [9] = species: Homo sapiens; assay: Competitive inhibition of human liver Glycogen phosphorylase a up to 1000 uM using glucose-1-phosphate as substrate by Lineweaver-Burk plot analysis
[10] = Inhibition of rabbit muscle Glycogen phosphorylase b using alpha-D-glucose-1-phosphate as substrate in presence of AMP by dixon plot analysis; parameters: species or system Oryctolagus cuniculus; outline: as §2
Homo sapiens [11] = species: Homo sapiens; assay: Competitive inhibition of human liver Glycogen phosphorylase a up to 650 uM using glucose-1-phosphate as substrate by Lineweaver-Burk plot analysis; outline: as §1

**Q.** Which Ki [1] does the source give for `O=C1N=C(c2cccc3ccccc23)N[C@@]12O[C@H](CO)[C@@H](O)[C@H](O)[C@H]2O` here?
**A.** 22.2 µM

**Q.** What about the Ki [2] of the same compound?
**A.** 6.6 µM

**Q.** What about the Ki [3] of the same compound?
**A.** 13 µM

**Q.** What about the inhibition (Homo sapiens [4]) of the same compound?
**A.** Active

**Q.** Which Ki [3] does the source give for `O=C1NC(=S)N[C@@]12O[C@H](CO)[C@@H](O)[C@H](O)[C@H]2O` here?
**A.** 5.1 µM

**Q.** With `O=C1N=C(c2ccc(C(F)(F)F)cc2)N[C@]12O[C@H](CO)[C@@H](O)[C@H](O)[C@H]2O` as the compound, how does the inhibition (Oryctolagus cuniculus) read?
**A.** inactive

**Q.** What does the source list for `O=C1N=C(c2ccc3ccccc3c2)N[C@@]12O[C@H](CO)[C@@H](O)[C@H](O)[C@H]2O`?
**A.** inhibition (Homo sapiens [5]): Active; Ki [1]: 1.72 µM; Ki [2]: 1.13 µM; Ki [3]: 2.11 µM; Activity (HepG2): Non-Toxic; IC50 [6]: 177 µM

**Q.** For `O=C1N=C(c2ccc(C(F)(F)F)cc2)N[C@@]12O[C@H](CO)[C@@H](O)[C@H](O)[C@H]2O`, which inhibition (Oryctolagus cuniculus) is on record?
**A.** inactive

**Q.** For `O=C1N=C(c2ccccc2)N[C@@]12O[C@H](CO)[C@@H](O)[C@H](O)[C@H]2O`, which Ki [1] is on record?
**A.** 8.4 µM

**Q.** And the Ki [2]?
**A.** 4.5 µM

**Q.** And the Ki [3]?
**A.** 9 µM

**Q.** What about the inhibition (Homo sapiens [7]) of the same compound?
**A.** Active

**Q.** Which Ki [3] does the source give for `O=C1NC(=O)[C@]2(N1)O[C@H](CO)[C@@H](O)[C@H](O)[C@H]2O` here?
**A.** 105 to 320 µM

**Q.** For `O=C1NC(=O)[C@@]2(N1)O[C@H](CO)[C@@H](O)[C@H](O)[C@H]2O`, which Ki [3] is on record?
**A.** 3.1 µM

**Q.** With `O=C1N=C(c2ccccc2)N[C@]12O[C@H](CO)[C@@H](O)[C@H](O)[C@H]2O` as the compound, how does the Ki [1] read?
**A.** 96.7 µM

**Q.** And the Ki [2]?
**A.** 34.2 µM

**Q.** And the Ki [3]?
**A.** 136 µM

**Q.** And the inhibition (Homo sapiens [8])?
**A.** Active

**Q.** For `O=C1N=C(c2cccc3ccccc23)N[C@]12O[C@H](CO)[C@@H](O)[C@H](O)[C@H]2O`, which Ki [1] is on record?
**A.** 1170 µM

**Q.** And the Ki [2]?
**A.** 653 µM

**Q.** And the inhibition (Oryctolagus cuniculus)?
**A.** inactive

**Q.** What about the inhibition (Homo sapiens [9]) of the same compound?
**A.** Active

**Q.** Which Ki [10] does the source give for `OC[C@H]1O[C@]2(ON=C(c3ccccc3)S2)[C@H](O)[C@@H](O)[C@@H]1O` here?
**A.** 26 µM

**Q.** With `O=C1N=C(c2ccc3ccccc3c2)N[C@]12O[C@H](CO)[C@@H](O)[C@H](O)[C@H]2O` as the compound, how does the Ki [1] read?
**A.** 371 µM

**Q.** What about the Ki [2] of the same compound?
**A.** 212 µM

**Q.** What about the inhibition (Oryctolagus cuniculus) of the same compound?
**A.** 25%

**Q.** What about the inhibition (Homo sapiens [11]) of the same compound?
**A.** Active
